According to ChEMBL document CHEMBL4513216, “Probing the Open Global Health Chemical Diversity Library for Multistage-Active Starting Points for Next-Generation Antimalarials” (ACS Infect Dis, 2020):

Test: Toxicity liver stage against HepG2, at 10uM
Format: cell-based
Parameters: test concentration 10 uM, cell line HepG2-A16-CD81EGFP
Details: human, HepG2-A16-CD81EGFP cells; read-out: INHIBITION
Summary of the method: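 Uninfected HepG2-A16-CD81EGFP cells, 3 × 10^3 per well, 1536-well, plated on prespotted compound at 10 μM final, parasite-free screening media added to match infected plates; puromycin 10 μM positive, DMSO 0.5% negative; run in parallel with 48 h PbLuc assay at 37 °C, 5% CO2; viability by CellTiter-Glo luminescence, normalized to controls.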

SMILES	cytotoxicity at 10 µM [%]
CN(c1cccnn1)C1CCN(C(=O)Cc2c[nH]c3ccccc23)CC1	-20.1
Fc1cccnc1O[C@H]1CN(Cc2ccoc2)[C@@H]2CCCO[C@H]12	-0.908
CCc1c(C)nc(-n2nc(C3CC3)cc2NC(C)=O)[nH]c1=O	30.3
CCc1nc2n(n1)CC(NCc1nc3ccccc3nc1C)CC2 (stereo not given)	-141
Cc1cccc(CN2CCCn3c(nnc3CN3CCCC3=O)C2)n1	2.14
N#Cc1ccc(N2CCN(C(=O)c3cc(C4CC4)[nH]n3)CC2)c(F)c1	1.94
O=C(CC1CCCC1)N1CCCC(c2n[nH]c3nccnc23)C1 (stereo not given)	-2.6
COc1ccc(CNC(=O)NCc2c(C)cc(C)[nH]c2=O)cc1	-3.22
CC(C)NC(=O)NC[C@H]1C[C@@H]2CCN1C[C@@H]2CN(C)c1ccccc1	1.95
CNC(=O)c1cccc(Nc2cnn(C)c2)c1	6.77
COc1cc(N2CCC3(CC2)CN(S(C)(=O)=O)c2ccccc23)ncn1	12.8
O=S(=O)(C/C=C/c1ccccc1)Cc1nc(C2CC2)no1	-12.4
CCc1nc(CN2CCCN(c3ncnc4sccc34)CC2)no1	59.9
Cc1cnn(CC2CCCN2Cc2nc(C)c3ccccc3n2)c1 (stereo not given)	-8.94
CC(=O)c1cnc(N(C)Cc2cnc3ccccc3n2)nc1C	2.4
COc1ccccc1C(=O)NCCC(=O)Nc1c(C)nn(C)c1C	-9.49
CSc1ccc(CNC2CCCc3c2cnn3C)cc1 (stereo not given)	0.684
COc1ccccc1S(=O)(=O)N1CC(N(C)C)Cc2ccccc21 (stereo not given)	0.243
O=C(Nc1ccccc1)N1CCC(n2cc3[nH]cccc-3c2=O)CC1	-3.73
CN(C)C(=O)COC[C@@]12CCC[C@@H]1CN(C1CCCC1)C2	-13.2
COc1cccc(OC)c1C(C(=O)O)N(C)Cc1c(C)n[nH]c1C (stereo not given)	2.14
CCN(CC)C(C)CNC(=O)c1cccnc1Oc1cccnc1 (stereo not given)	-2.09

SMILES	cytotoxicity at 10 µM [%]
CCN(C(=O)CCCOc1ccccc1F)c1ccncc1	-5.69
Cc1[nH]c(C2(N)CCCCC2)nc(=O)c1C	-0.846
COc1ccc(S(=O)(=O)NC(=O)COC2CCCCC2)cc1	-1.64
O=C(Cc1ccsc1)N1CCN(CC2CC2)c2ncccc2C1	-101
Cc1cc(C(F)(F)F)c2c(=O)n(Cc3ccon3)n(C)c2n1	5.85
O=C(C1CC1)N(Cc1ccc2cc[nH]c2c1)C1CC1	-2.98
Cc1cc(C(=O)N2C[C@@H]3CCCO[C@@H]3[C@H](N(C)C(C)C)C2)c(C)[nH]1	10.2
Cc1nc(NCc2cccnc2)c2c(n1)c(C)nn2C	-3.42
Cc1ccc(N2N=C(C(=O)N(C)Cc3ccco3)NCC2=O)cc1	6.27
CN(C)CCN(Cc1ccc(C#N)cc1)C(=O)c1ccn(C)c(=O)c1	16.8
Cc1cc(N2CCCC2(C)c2nc(C)cc(C(=O)N(C)C)n2)ncn1 (stereo not given)	-0.846
Cc1nc(CN2C(=O)C[C@H]3[C@H]2CCN3C2CCOC2)cs1 (stereo not given in full)	-139
CN1CCCC1c1cncc(C(=O)NCc2ccccc2)n1 (stereo not given)	-1.67
CC(C)(C)c1n[nH]c(C2CN(CCc3cccs3)CCO2)n1 (stereo not given)	-7.36
CCN(CCOC)C(=O)c1cc(COc2ccc3c(c2)CCCC3)on1	-146
Cc1nccn1CCC1CCCCN1C(=O)c1ccc2nonc2c1 (stereo not given)	-6.55
Cc1cc(C(=O)N2CC[C@H]3[C@H]2CCN3S(C)(=O)=O)c(C)o1	-83.1
CCc1[nH]ncc1C(=O)N1CCCC(n2cc(C)cn2)C1 (stereo not given)	-11.4
COc1cc2c(cc1OC)CN(C(C(=O)O)c1c(C)nn(C)c1C)CC2 (stereo not given)	-3.14
COc1ccc2c(ccn2CCC(=O)Nc2ccc(C(N)=O)cc2)c1	6.1
COC[C@@]12CCC[C@@H]1CN(C(=O)Cc1ccccn1)C2	-96.7
O=C1Nc2ccccc2CN(CC2CC2)C12CCNC2 (stereo not given)	6.09

SMILES	cytotoxicity at 10 µM [%]
O=C(NCCOc1ccc(Cl)cc1)N1CCS(=O)(=O)CC1	0.89
CC(C)NC(=O)[C@@H]1C[C@@H](N)CN1C(=O)CCSCc1ccccc1	0.719
CC(C)(C)c1coc([C@@H]2COCCN2Cc2ccccc2)n1	2.72
Cc1cccc(OCC(=O)N(C)C2CCN(CC3CCOC3)CC2)c1 (stereo not given)	-6.22
NC(=O)C1CCCN1CCCc1ccc(Cl)cc1 (stereo not given)	5.39
COc1ccc(Cl)cc1-c1nc(N)nc(N)n1	1.57
CC(=O)Nc1sc2c(c1C(=O)O)CCc1ccccc1-2	0.513
Cc1oncc1C(=O)N1CC2CC1(C(=O)NCc1ccco1)C2	4.76
CC1CN(C)CCN1C(=O)NCCCn1ccnc1 (stereo not given)	-45.5
COC[C@H](C)Nc1cc(C)c2ccc(SC)cc2n1	0.466
CN(C)S(=O)(=O)N1C[C@@H](OCc2cccnc2)[C@H]2OCCC[C@H]21	0.74
O=C(c1ccc[nH]1)N1CCn2cc(Cn3cccn3)nc2C1	-81.9
CS(=O)(=O)N1CC2(CCN(C(=O)c3ccncc3)CC2)c2ccccc21	2.23
CN(C)C(=O)c1cnc2n1CCN(Cc1ccsc1)C2	-68
CC(C)NC(=O)N1CCC2(CC1)C(=O)NCCN2Cc1ccccc1	1.29
CCN1CCOCC2(CCCN(C(=O)c3conc3C)C2)C1 (stereo not given)	2.82
CC(C)S(=O)(=O)N1CCCC(c2nccn2Cc2cccnc2)C1 (stereo not given)	3.72
Cc1nc(C2CCN(S(=O)(=O)c3ccc4c(c3)CCC4)CC2)n[nH]1	-1.24
Cc1cccc2c1C(=O)NC(c1cnc(C3CCC3)s1)N2 (stereo not given)	-3.33
COCCC(=O)N1CCCC2(CCCN2Cc2ccccc2F)C1 (stereo not given)	8.01
CCc1nc(CN2CCN(C(=O)N3CCCCC3)CC2)cs1	-16
CC(C)CC(=O)NCCn1nc(C2CCNC2)c2cccnc21 (stereo not given)	-25

SMILES	cytotoxicity at 10 µM [%]
CCCNC(=O)c1ccc2c(OC)n(C)nc2c1	1.56
CN(Cc1ccccc1)CC(O)Cn1cnc2ccccc2c1=O (stereo not given)	-5.02
Cc1ccc(CN2CC[C@H](c3nc4cccc(C(N)=O)c4[nH]3)C2)cc1	35.1
CC(=O)N1CCn2c(C(=O)N(C)C)cnc2C1	1.54
Cn1ccnc1CN1CCCC(CCCc2ccccn2)(C(N)=O)C1 (stereo not given)	2.83
CC(C)(C)OC(=O)N[C@@H]1C[C@@H](O)CN(C(=O)c2ccc(F)cc2)C[C@H]1O	2.57
CC(C)c1noc(CN(Cc2cccs2)C2CC2)n1	-9.15
Cc1cc(NC(=O)C(C)N2CCN(c3nc(C)ns3)CC2)on1 (stereo not given)	-9.48
COc1cc2c(cc1CNCc1cccnc1-n1cccn1)OC(C)C2 (stereo not given)	4.6
CN1CC(c2ccccc2)CC12CCN(C(=O)c1ccncc1)CC2 (stereo not given)	-7.96
COCC1CC2(CCN(Cc3nc(C)cs3)CC2)CO1 (stereo not given)	-111
COCC(O)CN1CC(C)(C)CN(C(=O)CCc2ccccc2)CC1=O (stereo not given)	-1.83
CC(=O)N1CCOCC(Cc2ccc3c(ccn3C(C)=O)c2)C1 (stereo not given)	1.64
CC(Oc1ccccc1C(F)(F)F)C(=O)NS(=O)(=O)C(C)C (stereo not given)	-7.19
Cc1cccc(-c2nc(N)nc3c2CN(C(=O)c2cc(C)n[nH]2)C3C)c1 (stereo not given)	4.58
COc1ncc(-c2ccc(C(N)=O)cc2)c(OC)n1	-5.9
Cn1c(N2CCOCC2)nc2cc(C(=O)NCC(F)(F)F)ccc21	1.85
c1cnc(CC2CCN(c3cnccn3)CC2)cn1	4.44
Cc1noc(C)c1CN1C[C@@H](C(=O)O)[C@H](c2ccccc2)C1	-9.04
Cc1ccc(C(C)N(C)Cc2nc3c(cnn3C)c(=O)[nH]2)cc1 (stereo not given)	-3.91
O=C(NCc1ccc(Cl)cc1)[C@@H]1Cc2[nH]cnc2CN1CC1CC1	3.67
CCc1[nH]ncc1C(=O)N1CCCC(n2nc(C)nc2C)C1 (stereo not given)	-6.02

SMILES	cytotoxicity at 10 µM [%]
CC(C)c1nc2c(n1C)CCN(CC(=O)Nc1ccc(Cl)cn1)C2	0.241
CN(C)CC1(O)CCN(C(=O)Cc2ccc3c(c2)CCCC3)C1 (stereo not given)	-7.75
Oc1cc(C2CCCCN2C2CCCC2)nc(-c2cccnc2)n1 (stereo not given)	11.2
CC(=O)N1CCCC1c1nccnc1NCc1cccnc1 (stereo not given)	-6.72
Cc1c(-c2nc(-c3cccc(CN4CCOCC4)c3)no2)cnn1C	-0.988
O=C(NCCNc1ccc(C(F)(F)F)cn1)c1ccc(Br)cc1	-6.28
CN1C[C@H](COCC2CC2)[C@H]2CCN(Cc3ccco3)CC[C@H]2C1=O	-4.84
CN1CCN(CC2(O)CCN(C(=O)CCc3ccccc3F)C2)CC1 (stereo not given)	-2
CCc1cc(C(=O)N2CC[C@@H](c3ccc4c(c3)OCO4)[C@H](O)C2)[nH]n1	-3.87
O=C(CCc1ccsc1)NCc1ccnc(OC2CCOCC2)c1	5.92
Cc1ccc2[nH]c([C@H]3CCN(CC4CCCCC4)C3)nc2c1	-3.45
CC(=O)N1CC2(CCCC2)c2ccccc21	0.83
CSCCC(=O)N1CCCC1c1ccsc1 (stereo not given)	-20.3
Cc1noc(COCC(=O)Nc2cc(C)c(Br)cn2)n1	5.5
COc1ccc(C2=NOC(CO)C2)cc1 (stereo not given)	11.2
c1ccc(CCN2CCCC(c3noc(C4CC4)n3)C2)cc1 (stereo not given)	-3.62
CC1(C)CN(C(CNS(N)(=O)=O)c2ccc(Cl)cc2)CCO1 (stereo not given)	6.88
CN(C)C(=O)N1CC[C@@H](O)[C@@H]1Cc1cnn(C)c1	7.02
O=C(NC1CCN(c2ccc(-c3ccccc3F)nn2)C1)c1ccc[nH]1 (stereo not given)	7.4
COCc1c(Br)cccc1NC(=O)N(C)CCO	-9.95
CN(Cc1nc(-c2ccccc2)no1)C(=O)CNS(C)(=O)=O	0.0773
Cc1cc(NC(=O)Cn2cnc(-c3cccs3)cc2=O)no1	-0.243
